Laboratory results taken from ChEMBL document CHEMBL3526002, “Tissue distribution and identification of radioactivity components at elimination phase after oral administration of [¹⁴C]CS-1036, an α-amylase inhibitor, to rats” (Drug Metab Dispos, 2013).
One block for each compound: values may come before it.

How the values were obtained:
Plasma [1] = assay: Drug metabolism in albino F344/DuCrlCrlj rat plasma protein treated with at 10 mg/kg, po of [14C]CS-1036 administered for 5 days by liquid scintillation counting; format: ADME, organism-based; set-up: dose 10 mg/kg, dosed compound name [14C]CS-1036, route oral; settings: in vivo, 120 h
How it was run: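 Male F344/DuCrlCrlj rats (n = 3) received oral [14C]CS-1036 at 10 mg/kg/day for 5 days at 24-h intervals, with food freely available. Plasma was taken from the abdominal aorta 24 h after the fifth dose and pooled. It was precipitated with acetonitrile, and the pellets were washed with 0.4 M TCA, 80% methanol and 30% ether/ethanol until washes were below twice background. Pellets were HCl-hydrolysed, and recovered radioactivity was counted by LSC.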

[2] = Drug excretion in po dosed rat urine dosed as [14C]CS-1036 assessed as 1,4-dideoxy-1,4-imino-D-arabinitol (M1) level up to 24 hrs; format: ADME, organism-based; set-up: dosed compound name [14C]CS-1036; settings: in vivo
Rattus norvegicus = assay: Half life in po dosed rat dosed and assessed as 1,4-dideoxy-1,4-imino-D-arabinitol level (M1); format: ADME, organism-based; set-up: dosed compound name M1; settings: in vivo
Intestine = assay: Drug metabolism in po dosed rat in intestinal flora treated with [14C]CS-1036 by liquid scintillation counting; format: ADME, organism-based; set-up: dosed compound name [14C]CS-1036; settings: in vivo
Plasma [3] = assay: Drug level in albino F344/DuCrlCrlj rat plasma treated with [14C]CS-1036 at 10 mg/kg, po after 8 to 72 hrs by liquid scintillation counting; format: ADME, organism-based; set-up: dose 10 mg/kg, dosed compound name [14C]CS-1036, route oral; settings: in vivo
[4] = Systemic absorption of acarbose estimated from drug excretion in human urine; format: ADME; set-up: dosed compound name acarbose
Plasma [5] = assay: Drug uptake in albino F344/DuCrlCrlj rat assessed as radioactivity in aspartic acid in plasma protein at 10 mg/kg, po administered for 5 days by accelerator mass spectrometry analysis; format: ADME, organism-based; set-up: dose 10 mg/kg, dosed compound name [14C]CS-1036, route oral; settings: in vivo, 120 h
How it was run: (§1)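 Rats were dosed orally with [14C]CS-1036 at 10 mg/kg/day for 5 days. Pooled plasma protein was washed and HCl-hydrolysed, then PTC-derivatized. It was separated by HPLC (40°C, gradient, UV 254 nm) and fractionated every 6 s over 0–15 min. Fraction 14C was measured by AMS after subtracting matching control-plasma fractions. Peaks were assigned by retention time against amino acid standards, and each fraction was expressed as % of injected radioactivity.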

Plasma [6] = assay: Drug uptake in albino F344/DuCrlCrlj rat assessed as radioactivity in glutamic acid in plasma protein at 10 mg/kg, po administered for 5 days by accelerator mass spectrometry analysis; format: ADME, organism-based; set-up: dose 10 mg/kg, dosed compound name [14C]CS-1036, route oral; settings: in vivo, 120 h; how it was run: as §1
[7] = Drug uptake in albino F344/DuCrlCrlj rat assessed as radioactivity in oleic acid in adipose tissue homogenates at 10 mg/kg, po administered for 4 days by LC-MS/MS spectra analysis; settings: in vivo, 96 h
[8] = Drug uptake in albino F344/DuCrlCrlj rat assessed as radioactivity in palmitic acid in adipose tissue homogenates at 10 mg/kg, po administered for 4 days by LC-MS/MS spectra analysis; settings: in vivo, 96 h

Structure (SMILES): OC[C@H]1NC[C@@H](O)[C@@H]1O
Drug metabolism (Plasma [1]): metabolite_detected
Compound recovery [2]: 5.3%
t1/2 (Rattus norvegicus): 48 min
Drug metabolism (Intestine): metabolite_detected
Drug metabolism (Plasma [3]): metabolite_detected

Structure (SMILES): C[C@H]1O[C@H](O[C@H]2[C@H](O)[C@@H](O)[C@@H](O[C@H]3[C@H](O)[C@@H](O)C(O)O[C@@H]3CO)O[C@@H]2CO)[C@H](O)[C@@H](O)[C@@H]1N[C@H]1C=C(CO)[C@@H](O)[C@H](O)[C@H]1O (stereo not given in full) [ACARBOSE]
Fa [4]: 1.7%

Structure (SMILES): N[C@@H](CC(=O)O)C(=O)O [ASPARTIC ACID]
Compound recovery (Plasma [5]): 18.5%

Structure (SMILES): N[C@@H](CCC(=O)O)C(=O)O [GLUTAMIC ACID]
Compound recovery (Plasma [6]): 36.5%

More lines, now with the values ahead:

Compound recovery [7]: Active
Structure (SMILES): CCCCCCCC/C=C\CCCCCCCC(=O)O [OLEIC ACID]

Compound recovery [8]: Active
Structure (SMILES): CCCCCCCCCCCCCCCC(=O)O [PALMITIC ACID]
